BB579 growth dn – growth inhibitors of yeast BB579 in restrictive medium, primary screen, yeast lifespan-shortening project, S. cerevisiae. OD615, 48 h. inhibition, % at 10 µM. hit rate 0.51% among 140,000. AID 804, 2007;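 active = inhibition above a set limit, 3 SD over the mean compound inhibition, cut at about 44% in these data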
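System: Saccharomyces cerevisiae DeaD strain BB579, replicative lifespan model yeast. Buffer or medium: restrictive glucose-based CSMM-D medium. Doses: one dose, 10 µM compound with 0.25% DMSO. Timing: 4 h preincubation and 48 h exposure at 30 °C. Detection: turbidity as optical density at 615 nm. Benchmarks: amphotericin B 10 µg/mL, positive.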
Ins promoter up – insulin promoter activators in MIN6 cells, imaging, high-content screening, mouse beta cells; MIN6 insulin promoter-GFP reporter; hits give high values; z-score at 5 µM; hit rate 0.3% among 190,000;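 active = z-score above 3 at 5 µM with at least 500 cells counted in the well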
Yeast lifespan up – compounds extending yeast replicative lifespan, primary screen, S. cerevisiae, OD615. S. cerevisiae growth with nicotinamide; deaD strain in restrictive glucose medium. inhibition of the nicotinamide effect, % at 10 µM. hit rate 0.68% among 130,000. AID 775, 2007;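 active = inhibition above a set limit, placed 3 SD over the median of all compounds, cut at about 26% in these data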;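 also: 0% = nicotinamide-treated wells and 100% = cells grown without nicotinamide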
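Test system – modified budding yeast, DeaD strain · Compound – single dose 10 µM compound, 0.25% DMSO · Times – culture preincubation 4 h, compound exposure 48 h, both 30 °C · Detection – optical density (absorbance) at 615 nm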
Insulin prom inh – inhibitors of insulin promoter-driven GFP, primary screen, imaging, TRM-6 cells, eGFP reporter, cell count. inhibition, % at 2 µM. hit rate 0.9% among 130,000. reporter expression induced with tamoxifen;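 active = inhibition above the mean plus 3 SD, with well images judged a real hit on visual review, cut at about 60% in these data, passing the limit was not always enough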
RAM network inh – inhibitors of the yeast RAM network, primary screen, dse1pr::URA3 reporter, 5-FOA selection. inhibition, % at 50 µM. hit rate 1.8% among 190,000. AID 868, 2007. S. cerevisiae dse1pr::URA3 reporter, 5-FOA growth OD615, 2 d; analog-sensitive cbk1-as2 kinase mutant strain;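 active = inhibition above a set limit, 3 SD over mean compound inhibition, cut at about 8.4% in these data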;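 also: 0% = DMSO-only wells with no growth and 100% = 10 µM 1-NA-PP1 full growth; inhibition rescues growth on 5-FOA so higher OD means more RAM inhibition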
The depositor's hits bear a star; i = inactive; . = no result shown. This is a sample that favours compounds with a hit; in the whole collection about 3.1% have one here.

SMILES	BB579 growth dn	Ins promoter up	Yeast lifespan up	Insulin prom inh	RAM network inh
COc1ccccc1N=Nc1nc(-c2ccccc2)c(-c2ccccc2)[nH]1	-59	-0.89	-4	-7	5
O=C(OCc1cccc([N+](=O)[O-])c1)c1ccc2ccccc2n1	.	0.42	.	.	9.6*
O=C(CN1C(=O)NC2(CCCCCC2)C1=O)Nc1ccc2c(c1)CCC2	.	-0.27	.	3	2
O=C(Oc1c(Cl)cc(Cl)c2cccnc12)c1cccs1	99*	.	.	29	0
CCN(CC)S(=O)(=O)c1ccc(NC(=O)CSc2cccc[n+]2[O-])cc1	65*	.	-5	-35	-1
O=C(Nc1ccccc1C(=O)O)c1ccc(Br)c(S(=O)(=O)NCc2ccccc2)c1	.	0.13	.	-224	11*
CC(CC(=O)O)CC(=O)Nc1ccc(Br)cc1 (configuration not stated)	.	-0.77	.	.	.
COc1ccc(NC(=S)NNC(=O)CCn2cc([N+](=O)[O-])cn2)cc1	.	-0.47	.	88*	2
CCOC(=O)C1=C(CC)Nc2ccccc2N/C1=N\S(=O)(=O)c1ccc(C(=O)OCC)cc1	.	0.14	.	.	9.3*
O=C(COC(=O)c1cc(-c2ccccn2)nc2ccccc12)Nc1ncc(C(F)(F)F)cc1Cl	.	1.6	.	.	.
C#CCOCCOCCOCCNc1nc(N2CCN(C(=O)C(Cc3cc4ccccc4[nH]3)n3cc(C(N)Cc4ccc(O)cc4)nn3)CC2)nc(N2CCN(C(=O)C(Cc3cc4ccccc4[nH]3)n3cc(C(N)Cc4ccc(O)cc4)nn3)CC2)n1 (configuration not stated)	.	0.22	.	.	1
C=C(C(=O)c1ccccc1)C(CC(=O)c1ccccc1)c1ccccc1 (configuration not stated)	-15	0.05	39*	.	7
CSc1ccc(OC2CCCCC2NS(=O)(=O)c2ccc(Cl)cc2)cc1 (configuration not stated)	-19	-0.54	5	100*	5
COc1ccc2c3c(cccc13)N(C)N=C2C	-27	2.1	-17	-33	4
COCc1cc(S(=O)c2ccc(Cl)cc2)nc(C)n1 (configuration not stated)	.	1.6	.	.	-1
O=C(O)COc1ccccc1/C=N/NC(=O)c1cccc(S(=O)(=O)Nc2cccc(Cl)c2)c1	.	1	.	.	4
O=[N+]([O-])c1ccc(C2Oc3ccccc3C3CC(c4ccccc4)=NN32)s1 (configuration not stated)	96*	0.69	-5	-79	0
CCn1c(COc2cccc(C)c2C)nnc1SCC(=O)N1CCN(c2ccc(OC)cc2)CC1	-71	-0.02	-2	-18	8.8*
CCn1c(SCC(=O)O)nc2ccccc21	.	0.01	.	0	1
O=[N+]([O-])c1ccccc1S(=O)(=O)n1cnc2ccccc21	.	.	.	17	0
COc1ccc(-c2cc(Nc3ccccc3NC(=O)C(F)(F)F)n(CCC#N)n2)cc1	-24	-0.76	-1	60*	2
CN(C)C(CNC(=O)c1ccc2c(=O)n(-c3ccccc3F)c(=S)[nH]c2c1)Cc1ccccc1 (configuration not stated)	.	0.96	.	.	3
CC(=C/C(=O)O)/C=C/c1ccco1	-24	0.35	28*	6	-1
Cc1ccc(S(=O)(=O)Nc2cc(-c3ccccc3)nn2C)cc1Cl	.	0.59	.	.	.
O=C(/C=C/N1CCOCC1)c1ccc(-c2ccccc2)cc1	99*	0.67	-32	60	2
SMILES	BB579 growth dn	Ins promoter up	Yeast lifespan up	Insulin prom inh	RAM network inh
CCOc1ccc(NC(=O)CSc2nc(C)cc(C)n2)cc1	-11	-0.34	.	26	1
Cc1nc2ccccc2c2c1C(=O)N(C(C)C)C2=O	-61	0.53	-10	15	1
COC(=O)c1nc(N)sc1C(C)C	.	.	.	0	0
NC(=O)CSc1nnc(-c2ccccc2Br)n1-c1cccc(C(F)(F)F)c1	-10	0.3	-5	-20	1
CCOC(=O)c1sc(NC(=O)c2ccc(S(=O)(=O)N(C)C)cc2)nc1C	-44	-0.55	-15	i	10*
CCOc1ccc(/C=C/[N+](=O)[O-])c2ccccc12	56*	-0.3	-2	11	0
COc1ccc(OC)c(C(=O)CSc2nnc(-c3ccc(OC)c(OC)c3)o2)c1	-38	0.19	-2	29	10*
O=C(c1c[nH]c(C(=O)C(Cl)(Cl)Cl)c1)c1ccccc1Cl	67*	0.25	90*	.	-1
Cc1ccc(C(=O)N2CCC3(CC2)Oc2ccc(F)cc2C(=O)C32CC(c3cccnc3)=NO2)s1 (configuration not stated)	.	0.53	.	.	.
O=C(N=Nc1c(O)n(Cc2ccccc2)c2ccccc12)c1ccc(O)cc1	-42	-2	-2	21	4
CN(c1ccccc1)c1ccc(/C=C/[N+](=O)[O-])cc1	100*	0.57	-11	.	6
COc1ccccc1Oc1nc2c(c(=O)n(Cc3ccccc3F)c(=O)n2C)n1C	-64	-1	-10	-24	10*
COc1ccc(N(CCCN2C(=O)c3cccc4cccc(c34)C2=O)C(=O)c2ccncc2)cc1	.	-0.72	.	-70	0
Cc1ccc(C)c(CSc2nnc(-c3cccs3)n2Cc2ccco2)c1	-15	-0.38	5	-26	5
N#CC1(Cc2ccc(Cl)cc2)c2ccccc2C=CN1C(=O)c1ccccc1 (configuration not stated)	-41	-0.71	-18	16	4
CCCCC(=O)NC1(C(F)(F)F)NC(=O)N(Cc2ccccc2)C1=O (configuration not stated)	.	0.33	.	-83	-1
O=C(CS(=O)(=O)c1cn(Cc2cccc(F)c2)c2ccccc12)N1CCOCC1	-12	-1.2	-5	.	9.3*
Cc1ccc2c(C)c(C(=O)Nc3c(C)n(C)n(-c4ccccc4)c3=O)oc2c1C	-6	-0.54	-3	2	1
CCCC1CCc2c(sc(NC(=O)OCC)c2C#N)C1 (configuration not stated)	-27	.	.	-169	2
Cc1c(C#N)c(=O)c(-[n+]2ccccc2)c([S-])n1-c1ccc(Cl)cc1	.	0.08	.	.	.
Nc1ccc2oc(-c3ccccn3)nc2c1	-15	0.23	-9	9	1
CCc1ccc2c(c1)CCCN2C(=O)c1ccccc1C(=O)O	-42	-5.3	34*	.	0
CCCCn1[nH]c(-c2ccccc2)cc1=O	-22	0.04	32*	47	0
CCCCCC1CC1C(=O)N/N=C/c1ccc(N(C)C)cc1 (configuration not stated)	-36	-0.09	42*	.	1
COc1ccc(/C=N/NC(=O)Cc2csc(Nc3cccc(C(F)(F)F)c3)n2)cc1C	-28	-0.45	-11	.	0
CCOC(=O)CSc1n[nH]c(NC(C)=O)n1	.	0.19	.	.	1
N#CC(C(=O)OC1CCCCC1)c1nc2ccccc2nc1N1CCOCC1 (configuration not stated)	-27	0.59	7	-38	3
C=CCn1c(=O)c2c3c(sc2n2c(Nc4ccc(OC)cc4)nnc12)CCCC3	-46	-0.54	-3	11	4

Assay outcomes as filed in PubChem.
